Measured values: ChEMBL document CHEMBL3751702, “Comprehensive Analysis of Structure-Activity Relationships of α-Ketoheterocycles as sn-1-Diacylglycerol Lipase α Inhibitors” (J Med Chem, 2015)

The molecules below were run against T1, Diacylglycerol lipase-alpha (Homo sapiens, UniProt Q9Y4D2) (assay: Inhibition of full-length human DAGLalpha expressed in HEK293T cell membranes using para-nitrophenylbutyrate by colorimetric assay).
T1 sequence (Q9Y4D2 whole entry): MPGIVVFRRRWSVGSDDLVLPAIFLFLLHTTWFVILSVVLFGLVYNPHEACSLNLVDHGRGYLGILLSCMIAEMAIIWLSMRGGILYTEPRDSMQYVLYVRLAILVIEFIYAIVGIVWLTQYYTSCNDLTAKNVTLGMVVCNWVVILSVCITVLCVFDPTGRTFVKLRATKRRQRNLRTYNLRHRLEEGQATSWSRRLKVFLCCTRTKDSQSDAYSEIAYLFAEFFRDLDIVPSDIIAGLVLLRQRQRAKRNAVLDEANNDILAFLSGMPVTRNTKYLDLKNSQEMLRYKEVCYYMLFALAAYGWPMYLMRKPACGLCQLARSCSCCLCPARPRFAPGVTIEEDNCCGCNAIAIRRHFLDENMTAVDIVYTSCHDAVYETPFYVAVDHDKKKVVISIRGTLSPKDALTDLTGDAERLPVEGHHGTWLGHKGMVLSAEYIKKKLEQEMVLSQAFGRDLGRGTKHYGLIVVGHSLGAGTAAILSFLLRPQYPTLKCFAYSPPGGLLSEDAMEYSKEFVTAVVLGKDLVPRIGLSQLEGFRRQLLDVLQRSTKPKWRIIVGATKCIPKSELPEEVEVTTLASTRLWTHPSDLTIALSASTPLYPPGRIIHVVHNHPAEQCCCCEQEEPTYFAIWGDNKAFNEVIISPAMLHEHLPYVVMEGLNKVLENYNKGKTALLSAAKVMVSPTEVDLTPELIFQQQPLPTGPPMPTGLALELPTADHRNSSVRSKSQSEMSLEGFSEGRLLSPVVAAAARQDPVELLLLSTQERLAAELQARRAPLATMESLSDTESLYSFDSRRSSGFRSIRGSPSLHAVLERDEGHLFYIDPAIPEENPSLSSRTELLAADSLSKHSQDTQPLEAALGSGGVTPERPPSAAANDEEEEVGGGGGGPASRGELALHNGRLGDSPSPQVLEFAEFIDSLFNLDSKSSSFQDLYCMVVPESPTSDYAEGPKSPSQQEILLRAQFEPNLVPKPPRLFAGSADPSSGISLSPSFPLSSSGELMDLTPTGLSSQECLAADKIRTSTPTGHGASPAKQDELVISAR
Format: cell-based, HEK-293T
Summary of the method: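 Membranes from HEK293T cells transiently transfected with full-length human DAGL-α (pcDNA3.1; PEI transfection, harvested at 72 h), diluted to 0.05 μg/μL final protein in 50 mM HEPES pH 7.2. Screen at 10 μM in duplicate; dose response by 10-fold serial dilution.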
For `O=C(CCCCCc1ccccc1)c1nc2ccccc2o1`, the IC50 was 3630 nM. `CCCCC/C=C\C/C=C\C/C=C\C/C=C\CCCC(=O)c1nc2ncccc2o1` showed an IC50 of 2400 nM. In the case of `O=C(CCCCCc1ccccc1)c1nc2ncccc2s1`, the IC50 is reported as greater than 10000 nM. For `O=C(CCCCCc1ccccc1)c1nc2cccc(F)c2o1`, the IC50 was greater than 10000 nM. `O=C(CCCCCc1ccccc1)c1nc2cc(F)ccc2o1` showed an IC50 of 1410 nM. `O=C(CCCCCc1ccccc1)c1nc2cccnc2o1` showed an IC50 of 1700 nM. Molecule `O=C(CCCCCc1ccccc1)c1nc2ccccc2[nH]1` has an IC50 of 12000 nM. `O=C(CCCCCc1ccccc1)c1nc2cnccc2o1` showed an IC50 of 204 nM. `O=C(CCCCCc1ccccc1)c1nc2ccc(F)cc2o1` was tested, and the IC50 was 708 nM. For `O=C(CCCCCc1ccccc1)c1nc2ncccc2[nH]1`, the IC50 was 1230 nM. Molecule `O=C(CCCCCc1ccccc1)c1nc2cc([N+](=O)[O-])ccc2o1` has an IC50 of 891 nM. Molecule `O=C(CCCCCc1ccccc1)c1nc2ccc([N+](=O)[O-])cc2o1` has an IC50 of 87.1 nM. Molecule `CCCCCCCC/C=C\CCCCCCCC(=O)c1nc2ccccc2[nH]1` has an IC50 of 195 nM. `O=C(CCCCCc1ccccc1)c1nc2c(F)cccc2o1` showed an IC50 of 117 nM. `O=C(CCCCCc1ccccc1)c1nc2ccc(Br)cc2o1` showed an IC50 of 5890 nM. For `O=C(CCCCCc1ccccc1)c1nc2ccccc2s1`, the IC50 was greater than 10000 nM. With `O=C(CCCCCc1ccccc1)c1nc2cccc(Br)c2o1` the IC50 was greater than 10000 nM. In the case of `O=C(CCCCCCc1ccccc1)c1nnc(-c2cccs2)s1`, the IC50 is reported as greater than 10000 nM. Work on `COC(=O)c1nnc(C(=O)CCCCCCc2ccccc2)s1` yielded an IC50 greater than 10000 nM. Molecule `O=C(CCCCCCc1ccccc1)c1ncc(-c2ccccn2)s1` has an IC50 greater than 10000 nM. Molecule `O=C(CCCCCCc1ccccc1)c1ncc(-c2ccco2)s1` has an IC50 greater than 10000 nM. For `O=C(CCCCCCc1ccccc1)c1nncs1`, the IC50 was greater than 10000 nM. Work on `O=C(CCCCCCc1ccccc1)c1nnc(-c2ccccn2)s1` yielded an IC50 greater than 10000 nM. Molecule `O=C(CCCCCCc1ccccc1)c1ncc(-c2cccs2)s1` has an IC50 greater than 10000 nM. Work on `O=C(CCCCCCc1ccccc1)c1nnc(-c2ccco2)s1` yielded an IC50 greater than 10000 nM.
